Experimental data from ChEMBL document CHEMBL1150226, “Cytotoxic constituents from leaves of Aglaia elliptifolia” (2001).
Converted amounts (≈) assume the structure as drawn.

Legend:
Type in all cases: functional
Details in all cases: read-out: ED50 (the source's name)
A549 = assay: Cytotoxicity against human A549 cells
Summary of the method: (§1)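 Cell lines obtained from the American Type Culture Collection; the assay protocol itself is given only by reference to earlier work.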

HT-29 = assay: Cytotoxicity against human HT-29 cells; summary of the method: as §1
KB = assay: Cytotoxicity against human KB cells
Summary of the method: (§2)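 KB and P-388 cells supplied by an academic laboratory (University of Illinois at Chicago); the assay protocol itself is given only by reference to earlier work.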

HL-60 = assay: Cytotoxicity against human HL60 cells; summary of the method: as §1
P388 = assay: Cytotoxicity against mouse P388 cells; summary of the method: as §2

SMILES | EC50 (A549) [µg/mL] | EC50 (HT-29) [µg/mL] | EC50 (KB) [µg/mL] | EC50 (HL-60) [µg/mL] | EC50 (P388) [µg/mL]
C/C=C(\C)C(=O)NC(CCCO)NC(=O)/C=C/c1ccccc1 (stereo not given) | > 50 | > 50 | > 50 | 32.1 (≈ 101 µM) | 3.62 (≈ 11.4 µM)
C/C=C(\C)C(=O)N[C@@H]1CCCN1C(=O)[C@@H]1[C@@H](c2ccccc2)[C@]2(c3ccc(OC)cc3)Oc3cc(OC)cc(OC)c3[C@@]1(O)[C@@H]2O [ELLIPTIFOLINE] | 18.9 (≈ 30.1 µM) | > 50 | > 50 | > 50 | 3.41 (≈ 5.42 µM)
COc1ccc([C@@]23Oc4cc(OC)cc(OC)c4[C@]2(O)[C@H](O)[C@H](C(=O)O)[C@H]3c2ccccc2)cc1 [ROCAGLOIC ACID] | 0.00074 (≈ 0.00155 µM) | 0.00084 (≈ 0.00176 µM) | 0.0023 (≈ 0.00481 µM) | 0.00084 (≈ 0.00176 µM) | 0.0012 (≈ 0.00251 µM)
